Experiments:
[1] = Selectivity index, ratio of IC50 for human RBC to IC50 for Trypanosoma cruzi Sylvio X-10 amastigotes
Method in brief: (§1)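 Hemolysis: washed human erythrocytes (2% w/v in PBS) incubated 24 h at 37 °C with compound at final 50, 100 and 200 μM. Ten replicates per concentration. Hemoglobin release read at 405 nm against water lysis as 100%; amphotericin B 1.5 μM was the positive control. SI = IC50 red cells / parasite IC50 (Sylvio X-10 amastigotes or Tulahuen 2 epimastigotes).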

Trypanosoma cruzi [2] = assay: Antitrypanosomal activity against Trypanosoma cruzi Sylvio X-10 amastigotes infected in African green monkey Vero cells assessed as eradication of amastigotes after 5 days by Giemsa staining-based assay; format: functional, organism-based; conditions: Sylvio X-10, Vero, 120 h
Method in brief: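 VERO cells in RPMI 1640 with 10% hiFCS were allowed to adhere for 24 h at 37 °C in 5% CO₂, then infected with tissue-derived trypomastigotes at 10:1. Free parasites were washed off after 24 h, and cultures were treated at five compound doses (text gives 72 h / 5 days). Cultures were methanol-fixed and Giemsa-stained, and infected cells were counted among 300. Quadruplicates were run in three independent experiments. IC50/IC90 were obtained by sigmoidal regression.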

Trypanosoma cruzi [3] = assay: Antitrypanosomal activity against Trypanosoma cruzi Tulahuen 2 epimastigotes assessed as growth inhibition after 5 days; format: functional, organism-based; conditions: Trypanosoma cruzi, Tulahuen 2, 120 h
Method in brief: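 Epimastigotes were grown axenically at 28 °C in BHI-tryptose with 5% FBS and seeded from a 5–7 day culture at 1 × 10⁶ cells/mL. Drug from a DMSO stock was added (final DMSO ≤0.4%; the control contained 0.4% DMSO). Duplicates were run. A600 was read at day 5, and % inhibition was calculated relative to day-0 and control readings. IC50 = concentration that halves the absorbance ratio.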

Salmonella typhimurium [4] = assay: Mutagenic activity in Salmonella typhimurium TA98 at 5 to 400 ug/plate by Ames test; format: toxicity, organism-based; conditions: salmonella enterica subsp. enterica serovar typhimurium
Method in brief: (§2)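 Ames plate-incorporation assay with S. typhimurium TA98 in Vogel-Bonner E minimal glucose agar. Toxicity toward the bacteria was checked first. DMSO solutions were run in triplicate at five consecutive third-dilutions, starting at the highest non-toxic dose. Positive controls were 4-nitro-o-phenylenediamine (20.0 μg/plate) and 2-aminofluorene (10.0 μg/plate); DMSO was the negative control. Revertants were counted manually. A compound was called mutagenic when revertants were at least twice the negative control at two or more consecutive doses.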

Salmonella typhimurium [5] = assay: Mutagenic activity in Salmonella typhimurium TA98 at 5 to 400 ug/plate by Ames test in presence of mouse liver S9 fraction; format: toxicity, organism-based; conditions: salmonella enterica subsp. enterica serovar typhimurium; method in brief: as §2
Trypanosoma cruzi [6] = assay: Antitrypanosomal activity against Trypanosoma cruzi Sylvio X-10 amastigotes infected in African green monkey Vero cells assessed as eradication of amastigotes after 72 hrs by Giemsa staining-based assay; conditions: Sylvio X-10, Vero
[7] = Stability of the compound in aqueous solution assessed as compound remaining at 1 mM at pH 7.4 after 1 hr by TLC analysis; format: physicochemical
Method in brief: (§3)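 DMSO stocks diluted to final 1 mM in KCl·HCl pH 1.0, citrate pH 6.0, Tris·HCl pH 7.4 or borax·HCl pH 9.0 buffer. Incubated 1 h at 37 °C, then ethyl acetate extracts checked by TLC for decomposition products.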

[8] = Stability of the compound in aqueous solution assessed as compound remaining at 1 mM at pH 6 after 1 hr by TLC analysis; format: physicochemical; method in brief: as §3
[9] = Stability of the compound in aqueous solution assessed as compound remaining at 1 mM at pH 9 after 1 hr by TLC analysis; format: physicochemical; method in brief: as §3
Salmonella typhimurium [10] = assay: Mutagenic activity in Salmonella typhimurium TA98 at 0.005 to 0.4 ug/plate by Ames test in presence of mouse liver S9 fraction; format: toxicity, organism-based; conditions: salmonella enterica subsp. enterica serovar typhimurium
Method in brief: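 Plate-incorporation Ames test on minimal glucose agar with 500 μL Aroclor-treated mouse liver S9 added. DMSO solutions were tested at five consecutive 3-fold dilutions from the highest non-toxic dose, in triplicate, with a DMSO negative control. Revertants were counted manually; a compound was scored mutagenic when revertants were at least twice the negative control for two or more consecutive doses.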

Salmonella typhimurium [11] = assay: Mutagenic activity in Salmonella typhimurium TA98 at 0.005 to 0.4 ug/plate by Ames test; format: toxicity, organism-based; conditions: salmonella enterica subsp. enterica serovar typhimurium
Method in brief: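 Direct plate incubation on minimal glucose agar (Vogel-Bonner E). Compound toxicity to the bacteria was checked first. DMSO solutions were tested at five consecutive 3-fold dilutions, starting from the highest non-toxic dose, in triplicate, without metabolic activation. DMSO served as negative control. Revertants were counted manually; mutagenic = revertants at least double the negative control at two or more consecutive doses.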

[12] = Selectivity index, ratio of IC50 for African green monkey Vero cells to IC50 for Trypanosoma cruzi Sylvio X-10 amastigotes; format: toxicity, cell-based; conditions: read-out: Ratio IC50
Method in brief: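 VERO cytotoxicity: cells exposed 48 h at 37 °C, 5% CO2 to serial dilutions from a maximum of 2000 μM (DMSO stocks; DMSO <0.1% control); growth inhibition read by MTT at 570 nm. Amastigote IC50: Sylvio X-10-infected VERO cells, five doses, infected cells counted among 300 (Giemsa), quadruplicate, three experiments, sigmoidal fit. SI = IC50 VERO / IC50 amastigote.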

Salmonella typhimurium [13] = assay: Mutagenic activity in Salmonella typhimurium TA98 at 3.1 to 250 ug/plate by Ames test in presence of mouse liver S9 fraction; format: toxicity, organism-based; conditions: salmonella enterica subsp. enterica serovar typhimurium; method in brief: as §2
Salmonella typhimurium [14] = assay: Mutagenic activity in Salmonella typhimurium TA98 at 3.1 to 250 ug/plate by Ames test; format: toxicity, organism-based; conditions: salmonella enterica subsp. enterica serovar typhimurium; method in brief: as §2
[15] = Selectivity index, ratio of IC50 for human RBC to IC50 for Trypanosoma cruzi Tulahuen 2 epimastigotes; method in brief: as §1
Salmonella typhimurium [16] = assay: Mutagenic activity in Salmonella typhimurium TA98 at 3 to 250 ug/plate by Ames test in presence of mouse liver S9 fraction; format: toxicity, organism-based; conditions: salmonella enterica subsp. enterica serovar typhimurium; method in brief: as §2

Row | Structure (SMILES) | IC50 (Trypanosoma cruzi [2]) [µM] | IC50 (Trypanosoma cruzi [3]) [µM] | IC90 (Trypanosoma cruzi [6]) [µM] | other results
1 | C[C@@H]1[C@H](O)[C@@H](C)/C=C/C=C/C=C/C=C/C=C/C=C/C=C/[C@H](O[C@@H]2O[C@H](C)[C@@H](O)[C@H](N)[C@@H]2O)C[C@@H]2O[C@](O)(C[C@@H](O)C[C@@H](O)[C@H](O)CC[C@@H](O)C[C@@H](O)CC(=O)O[C@H]1C)C[C@H](O)[C@H]2C(=O)O [AMPHOTERICIN B] | 1.1 |  |  | Ratio IC50 [1]: 10
2 | C=CCNC(=S)N/N=C/C=C/c1cccs1 |  | > 25 |  | Activity (Salmonella typhimurium [4]): Non-toxic; Activity (Salmonella typhimurium [5]): Non-toxic
3 | O=[N+]([O-])c1ccc(/C=N/NC(=S)Nc2ccccc2)s1 | 4.1 | 4 |  | selectivity ratio [12]: 20
4 | C=CCn1c(-c2ccc(OC)cc2)cs\c1=N/N=C/C=C/c1ccco1 |  | 4.9 |  | Activity (Salmonella typhimurium [4]): Non-toxic; remaining at 1 h, 1000 µM ([7]; aqueous solution, pH 7.4, read-out: Stability): > 95%; remaining at 1 h, 1000 µM ([8]; aqueous solution, pH 6, read-out: Stability): > 95%; Activity (Salmonella typhimurium [5]): Non-toxic; remaining at 1 h, 1000 µM ([9]; aqueous solution, pH 9, read-out: Stability): > 95%
5 | Br.C=CCn1c(-c2ccc(Cl)cc2)cs\c1=N/N=C/C=C/C=C/c1cccs1 | > 25 | 11 | > 25 | Activity (Salmonella typhimurium [13]): Non-toxic; Activity (Salmonella typhimurium [14]): Non-toxic
6 | S=C(N/N=C/c1cccs1)Nc1ccccc1 |  | 4.7 |  | Ratio IC50 [15]: 21
7 | C=CCN1C(=O)CS\C1=N/N=C/C=C/c1cccs1 |  | 20 |  | Activity (Salmonella typhimurium [4]): Toxic; Activity (Salmonella typhimurium [16]): Toxic

Continued, in another order:

Row | IC50 (Trypanosoma cruzi [2]) [µM] | IC50 (Trypanosoma cruzi [3]) [µM] | IC90 (Trypanosoma cruzi [6]) [µM] | Structure (SMILES) | other results
8 | > 25 | > 25 | > 25 | C=CCn1c(C)cs/c1=N\N=C\c1cccs1 | Stability ([7]; buffer, pH 7.4, 1 h, 1000 µM): Unstable; Stability ([8]; buffer, pH 6, 1 h, 1000 µM): Unstable; Stability ([9]; buffer, pH 9, 1 h, 1000 µM): Unstable
9 | 10.5 | 10 |  | C=CCn1c(C)cs/c1=N\N=C\c1ccc([N+](=O)[O-])s1 | Activity (Salmonella typhimurium [10]): Non-toxic; Activity (Salmonella typhimurium [11]): Non-toxic
10 | > 25 | > 25 | > 25 | C=CCN1C(=O)CS/C1=N\N=C\c1ccc([N+](=O)[O-])s1 | 
11 | 2.55 | 20 |  | C=CCn1c(C)csc1=N/N=C/c1ccc([N+](=O)[O-])s1 | Activity (Salmonella typhimurium [10]): Non-toxic; Activity (Salmonella typhimurium [11]): Non-toxic
12 | 16.9 | 10 | 25.4 | C=CCn1c(-c2ccc(Cl)cc2)cs\c1=N/N=C/C=C/c1ccc([N+](=O)[O-])s1 | 
13 | > 25 | 13 | > 25 | O=C1CS/C(=N\N=C\c2ccc([N+](=O)[O-])s2)N1c1ccccc1 (stereo in doubt; 10) | 
14 |  | > 25 |  | Br.C=CCn1c(-c2ccc([N+](=O)[O-])cc2)cs\c1=N/N=C/C=C/c1ccco1 | Activity (Salmonella typhimurium [4]): Toxic; Activity (Salmonella typhimurium [5]): Toxic
